# From ChEMBL document CHEMBL1148478, “Benzo[f]azino[2,1-a]phthalazinium cations: novel DNA intercalating chromophores with antiproliferative activity” (2004)
# Active and inactive are the calls of the source. No cut-off for these calls is given here.
# Experiments:
# IGROV-1 [1] = test: In vitro antiproliferative activity against human IGROV-ET ovarian cell line; NS = Not significant; format: functional, cell-based
# Summary of the method: (§1)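 SRB colorimetric growth assay. Cells seeded at 5×10^3 per well in RPMI and left to attach in drug-free medium for 18 h. Compounds were then added in DMSO/H2O 3:7 and exposed for 72 h. Cells were fixed with cold 50% TCA for 60 min at 4 °C and stained with 0.4% SRB for 10 min. Bound dye was solubilized in Tris and OD read at 490 nm. GI50 was derived from control, test and time-zero OD. Triplicate; values above 10 μM were scored NS.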
# SK-MEL-28 [2] = test: In vitro antiproliferative activity against human MEL-28 melanoma cell line; NS = Not significant; format: functional, cell-based; summary of the method: as §1
# K562 [3] = test: In vitro antiproliferative activity against human K-562 cell line; format: functional; summary of the method: as §1
# HeLa [4] = test: In vitro antiproliferative activity against human HeLa cervix cell line; NS = Not significant; format: functional, cell-based; summary of the method: as §1
# LoVo [5] = test: In vitro antiproliferative activity against human LOVO colon cell line; NS = Not significant; format: functional, cell-based; summary of the method: as §1
# PANC-1 [6] = test: In vitro antiproliferative activity against human PANC-1 pancreas cell line; NS = Not significant; format: functional, cell-based; summary of the method: as §1
# HeLa [7] = test: In vitro antiproliferative activity against human HeLa-APL cervix cell line; NS = Not significant; format: functional, cell-based; summary of the method: as §1
# LNCaP = test: In vitro antiproliferative activity against human LN-caP prostate cell line; format: functional; summary of the method: as §1
# SK-BR-3 = test: In vitro antiproliferative activity against human SK-BR-3 breast cell line; format: functional; summary of the method: as §1
# DU-145 [8] = test: In vitro antiproliferative activity against human DU-145 prostate cell line; NS = Not significant; format: functional, cell-based; summary of the method: as §1
# A549 [9] = test: In vitro antiproliferative activity against human A-549 NSCL cell line; NS = Not significant; format: functional, cell-based; summary of the method: as §1
# HT-29 [10] = test: In vitro antiproliferative activity against human HT-29 colon cell line; NS = Not significant; format: functional, cell-based; summary of the method: as §1
# IGROV-1 [11] = test: In vitro antiproliferative activity against human IGROV ovarian cell line; format: functional; summary of the method: as §1
# LoVo [12] = test: In vitro antiproliferative activity against human LOVO-DOX colon cell line; NS = Not significant; format: functional, cell-based; summary of the method: as §1
# HeLa [13] = test: In vitro antiproliferative activity against human HeLa cervix cell line; format: functional; summary of the method: as §1
# HT-29 [14] = test: In vitro antiproliferative activity against human HT-29 colon cell line; format: functional; summary of the method: as §1
# DU-145 [15] = test: In vitro antiproliferative activity against human DU-145 prostate cell line; format: functional; summary of the method: as §1
# LoVo [16] = test: In vitro antiproliferative activity against human LOVO colon cell line; format: functional; summary of the method: as §1
# A549 [17] = test: In vitro antiproliferative activity against human A-549 NSCL cell line; format: functional; summary of the method: as §1
# PANC-1 [18] = test: In vitro antiproliferative activity against human PANC-1 pancreas cell line; format: functional; summary of the method: as §1
# HeLa [19] = test: In vitro antiproliferative activity against human HeLa-APL cervix cell line; format: functional; summary of the method: as §1
# SK-MEL-28 [20] = test: In vitro antiproliferative activity against human MEL-28 melanoma cell line; format: functional; summary of the method: as §1
# IGROV-1 [21] = test: In vitro antiproliferative activity against human IGROV-ET ovarian cell line; format: functional; summary of the method: as §1
# LoVo [22] = test: In vitro antiproliferative activity against human LOVO-DOX colon cell line; format: functional; summary of the method: as §1
# K562 [23] = test: In vitro antiproliferative activity against human K-562 cell line; NS = Not significant; format: functional, cell-based; summary of the method: as §1
Structure (SMILES),GI50 (IGROV-1 [1]),GI50 (K562 [3]) [nM],GI50 (HeLa [7]),GI50 (LNCaP) [nM],GI50 (SK-BR-3) [nM],GI50 (IGROV-1 [11]) [nM],GI50 (LoVo [12]),GI50 (HeLa [13]) [nM],GI50 (HT-29 [14]) [nM],GI50 (DU-145 [15]) [nM],GI50 (LoVo [16]) [nM],GI50 (A549 [17]) [nM],GI50 (PANC-1 [18]) [nM],GI50 (HeLa [19]) [nM],GI50 (SK-MEL-28 [20]) [nM],GI50 (IGROV-1 [21]) [nM],GI50 (LoVo [22]) [nM],other results
c1ccc(-c2n[n+]3ccccc3c3ccc4ccccc4c23)cc1,inactive,7600,inactive,5200,9700,100,inactive,–,–,–,–,–,–,–,–,–,–,GI50 (SK-MEL-28 [2]): inactive; GI50 (HeLa [4]): inactive; GI50 (LoVo [5]): inactive; GI50 (PANC-1 [6]): inactive; GI50 (DU-145 [8]): inactive; GI50 (A549 [9]): inactive; GI50 (HT-29 [10]): inactive
CCOc1ccc(-c2n[n+]3c4ccccc4ccc3c3ccc4ccccc4c23)cc1,inactive,6700,–,2600,3900,2600,inactive,4600,5400,5800,6300,6000,4900,7400,5300,–,–,–
Cc1cccc2c3ccc4ccccc4c3c(-c3ccccc3)n[n+]12,–,1500,–,400,500,1700,–,3800,1200,3100,3000,4200,3400,4100,2500,2900,5400,–
Cc1ccc2c(ccc3c4ccc5ccccc5c4c(-c4ccccc4)n[n+]23)c1,–,200,inactive,200,500,500,–,500,400,500,400,600,700,–,500,1800,3600,–
Cc1cc[n+]2nc(-c3ccccc3)c3c4ccccc4ccc3c2c1,inactive,–,inactive,4000,4600,6500,inactive,–,–,–,–,–,–,–,8400,–,–,GI50 (HeLa [4]): inactive; GI50 (LoVo [5]): inactive; GI50 (PANC-1 [6]): inactive; GI50 (DU-145 [8]): inactive; GI50 (A549 [9]): inactive; GI50 (K562 [23]): inactive; GI50 (HT-29 [10]): inactive
CCOc1ccc(-c2n[n+]3c(C)cccc3c3ccc4ccccc4c23)cc1,–,600,–,400,500,2400,–,1300,600,1800,1000,800,1000,1400,1200,4500,7000,–
c1ccc(-c2n[n+]3c4ccccc4ccc3c3ccc4ccccc4c23)cc1,–,400,–,300,500,500,–,700,400,1000,600,800,1300,100,1000,2000,3500,–
COc1cccc2c1C(=O)c1c(O)c3c(c(O)c1C2=O)C[C@@](O)(C(=O)CO)C[C@@H]3O[C@H]1C[C@H](N)[C@H](O)[C@H](C)O1 [DOXORUBICIN],–,30,–,20,1100,4400,–,10,3100,20,10,70,3500,10,3100,2400,2400,–
CCOc1ccc(-c2n[n+]3ccccc3c3ccc4ccccc4c23)cc1,–,1200,–,500,1200,3800,–,3100,1100,4800,2900,3000,2100,5000,2600,8600,8000,–
CCOc1ccc(-c2n[n+]3c4ccc(C)cc4ccc3c3ccc4ccccc4c23)cc1,–,100,–,70,500,400,inactive,300,200,500,300,500,400,600,400,1700,–,–
